From ChEMBL document CHEMBL2424614, “A novel p-terphenyl derivative inducing cell-cycle arrest and apoptosis in MDA-MB-435 cells through topoisomerase inhibition” (Eur J Med Chem, 2013)
Calls of active or inactive are those of the source. The rule behind the calls is not given here.

What was measured:
[1] = species on record: Bos taurus; test: Inhibition of calf thymus DNA topoisomerase 1-mediated relaxation of supercoiled pBR322 DNA at 100 uM after 30 mins by Agarose gel electrophoresis
Outline: (§1)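 Relaxation assay with 0.5 µg supercoiled pBR322 and 1 unit calf thymus Topo I, 20 µL. Buffer: 10 mM Tris–HCl pH 7.9, 150 mM NaCl, 0.1% BSA, 1 mM spermidine, 5% glycerol. Incubated 37 °C for 30 min; stopped with sarcosyl stop solution. 1% agarose gel, 5 V/cm, 2 h, TAE; ethidium bromide stain (0.5 µg/mL), UV. DMSO stocks. At least duplicate.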

[2] = test system: MDA-MB-435; test: Cell cycle arrest in human MDA-MB-435 cells assessed as accumulation at sub-G1 phase at 0.25 uM after 24 hrs by propidium iodide staining-based flow cytometry (reference value: 0.79%); assay type: functional
[3] = test system: MDA-MB-435; test: Cell cycle arrest in human MDA-MB-435 cells assessed as accumulation at G2/M phase at 0.25 uM after 24 hrs by propidium iodide staining-based flow cytometry (reference value: 14.05%); assay type: functional
[4] = test system: MDA-MB-435; test: Induction of DNA damage in human MDA-MB-435 cells assessed as phosphorylation of ATM at Ser1981 at 0.5 uM after 12 hrs by Western blotting analysis; assay type: functional, cell-based
Outline: (§2)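 Treated MDA-MB-435 cells lysed in ice-cold Tris-HCl pH 7.4 buffer with Triton, phosphatase and protease inhibitors. Lysates clarified, boiled in SDS loading buffer, run on 8-12% SDS-PAGE and blotted. Membranes blocked in 5% skim milk, probed with primary antibodies, then peroxidase secondaries with ECL detection. β-actin as loading control.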

[5] = test system: MDA-MB-435; test: Induction of apoptosis in human MDA-MB-435 cells assessed as viable cells at 0.5 uM after 24 hrs by annexin-V FITC/propidium iodide staining-based flow cytometry (reference value: 98.62 +/- 0.25%); assay type: functional; settings: MDA-MB-435, 24 h, read-out: Activity
Outline: (§3)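 MDA-MB-435 cells treated 24 h, stained with annexin V-FITC/PI per kit instructions, analysed by flow cytometry. Quadrant statistics: lower right taken as apoptotic, upper right as necrotic or post-apoptotic necrotic. Representative of three similar experiments.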

[6] = test system: MDA-MB-435; test: Cell cycle arrest in human MDA-MB-435 cells assessed as accumulation at S phase at 0.25 uM after 24 hrs by propidium iodide staining-based flow cytometry (reference value: 57.11%); assay type: functional
[7] = test system: MDA-MB-435; test: Induction of apoptosis in human MDA-MB-435 cells assessed as early apoptotic cells at 1 uM after 24 hrs by annexin-V FITC/propidium iodide staining-based flow cytometry (reference value: 0.61 +/- 0.24%); assay type: functional; outline: as §3
[8] = test system: MDA-MB-435; test: Induction of apoptosis in human MDA-MB-435 cells assessed as late apoptotic cells at 1 uM after 24 hrs by annexin-V FITC/propidium iodide staining-based flow cytometry (reference value: 0.34 +/- 0.08%); assay type: functional; outline: as §3
[9] = test system: MDA-MB-435; test: Cell cycle arrest in human MDA-MB-435 cells assessed as accumulation at G2/M phase at 0.5 uM after 24 hrs by propidium iodide staining-based flow cytometry (reference value: 14.05%); assay type: functional
[10] = test system: MDA-MB-435; test: Induction of apoptosis in human MDA-MB-435 cells assessed as late apoptotic cells at 2 uM after 24 hrs by annexin-V FITC/propidium iodide staining-based flow cytometry (reference value: 0.34 +/- 0.08%); assay type: functional; outline: as §3
[11] = test system: MDA-MB-435; test: Induction of apoptosis in human MDA-MB-435 cells assessed as chromatin condensation at 0.25 to 1 uM by DAPI staining-based fluorscence microscopy; assay type: functional, cell-based
Outline: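 Treated MDA-MB-435 cells washed in ice-cold PBS, fixed 20 min in 4% paraformaldehyde, stained 30 min at 37 °C with DAPI (50 µg/mL) containing 100 µg/mL RNase A. After PBS washes, examined by fluorescence microscopy (excitation 340 nm, emission 488 nm).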

[12] = test system: MDA-MB-435; test: Induction of apoptosis in human MDA-MB-435 cells assessed as downregulation of Bcl-2 protein expression at 0.25 to 1 uM after 12 hrs by Western blotting analysis; assay type: functional, cell-based; outline: as §2
[13] = test system: MDA-MB-435; test: Induction of apoptosis in human MDA-MB-435 cells assessed as upregulation of Bax protein expression at 0.25 to 1 uM after 12 hrs by Western blotting analysis; assay type: functional, cell-based; outline: as §2
[14] = biological target: DNA topoisomerase 2-alpha (Homo sapiens) (UniProt P11388); test: Inhibition of recombinant human DNA topoisomerase 2-alpha-mediated relaxation of supercoiled pBR322 DNA at 10 to 100 uM after 30 mins by Agarose gel electrophoresis
Outline: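 Relaxation assay with 0.5 µg supercoiled pBR322 and 1 unit recombinant human Topo IIα, 20 µL. Incubated 30 min at 30 °C; stopped with 7 mM EDTA. 1% agarose gel, 5 V/cm, 2 h, TAE; ethidium bromide stain, UV. DMSO stocks. At least duplicate.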

[15] = test system: MDA-MB-435; test: Cell cycle arrest in human MDA-MB-435 cells assessed as accumulation at S phase at 1 uM after 24 hrs by propidium iodide staining-based flow cytometry (reference value: 57.11%); assay type: functional
[16] = test system: MDA-MB-435; test: Induction of apoptosis in human MDA-MB-435 cells assessed as viable cells at 2 uM after 24 hrs by annexin-V FITC/propidium iodide staining-based flow cytometry (reference value: 98.62 +/- 0.25%); assay type: functional; settings: MDA-MB-435, 24 h, read-out: Activity; outline: as §3
[17] = test system: MDA-MB-435; test: Induction of DNA damage in human MDA-MB-435 cells assessed as phosphorylation of p53 at Ser15 at 0.5 uM after 12 hrs by Western blotting analysis; assay type: functional, cell-based; outline: as §2
[18] = test system: LNCaP; test: Cytotoxicity against human LNCAP cells assessed as growth inhibition after 72 hrs by MTT assay; assay type: functional, cell-based
Outline: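 MTT assay: cells treated in triplicate with a range of concentrations for 72 h at 37 °C, 5% CO2. Medium replaced, MTT (5 mg/mL) added for 4 h, then SDS/isobutanol/HCl solubiliser overnight. Absorbance read at 590 nm. Inhibition calculated against control and blank wells; IC50 is concentration giving 50% growth inhibition; three independent experiments.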

[19] = test system: MDA-MB-435; test: Induction of apoptosis in human MDA-MB-435 cells assessed as dead cells at 1 uM after 24 hrs by annexin-V FITC/propidium iodide staining-based flow cytometry (reference value: 0.61 +/- 0.24%); assay type: functional
[20] = test system: MDA-MB-435; test: Cell cycle arrest in human MDA-MB-435 cells assessed as accumulation at sub-G1 phase at 0.25 to 1 uM by propidium iodide staining-based flow cytometry; assay type: functional; settings: TDE = time-dependent effect, in the assay text read “G2/M phase” for “sub-G1 phase”
Outline: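 PI-stained DNA content of treated MDA-MB-435 cells read by flow cytometry. Sub-G1 population taken as apoptotic cellular fragments; three independent experiments.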

[21] = species on record: Bos taurus; test: Inhibition of calf thymus DNA topoisomerase 1-mediated relaxation of supercoiled pBR322 DNA at 10 to 100 uM after 30 mins by Agarose gel electrophoresis; outline: as §1
[22] = biological target: DNA topoisomerase 2-alpha (Homo sapiens) (UniProt P11388); test: Inhibition of recombinant human DNA topoisomerase 2-alpha assessed as supression of kDNA decatenation at 100 uM after 30 mins by agarose gel electrophoresis
Outline: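 ATP-dependent decatenation assay: 0.20 µg kDNA with 2 units Topo IIα at 37 °C for 30 min, 20 µL. Buffer: 50 mM Tris pH 8.0, KCl, 10 mM MgCl₂, 0.5 mM ATP, 0.5 mM DTT, 30 µg/mL BSA. Stopped with 10% SDS. Agarose gel scored for kDNA versus released minicircles.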

Sequence of DNA topoisomerase 2-alpha (Homo sapiens) (P11388 whole entry): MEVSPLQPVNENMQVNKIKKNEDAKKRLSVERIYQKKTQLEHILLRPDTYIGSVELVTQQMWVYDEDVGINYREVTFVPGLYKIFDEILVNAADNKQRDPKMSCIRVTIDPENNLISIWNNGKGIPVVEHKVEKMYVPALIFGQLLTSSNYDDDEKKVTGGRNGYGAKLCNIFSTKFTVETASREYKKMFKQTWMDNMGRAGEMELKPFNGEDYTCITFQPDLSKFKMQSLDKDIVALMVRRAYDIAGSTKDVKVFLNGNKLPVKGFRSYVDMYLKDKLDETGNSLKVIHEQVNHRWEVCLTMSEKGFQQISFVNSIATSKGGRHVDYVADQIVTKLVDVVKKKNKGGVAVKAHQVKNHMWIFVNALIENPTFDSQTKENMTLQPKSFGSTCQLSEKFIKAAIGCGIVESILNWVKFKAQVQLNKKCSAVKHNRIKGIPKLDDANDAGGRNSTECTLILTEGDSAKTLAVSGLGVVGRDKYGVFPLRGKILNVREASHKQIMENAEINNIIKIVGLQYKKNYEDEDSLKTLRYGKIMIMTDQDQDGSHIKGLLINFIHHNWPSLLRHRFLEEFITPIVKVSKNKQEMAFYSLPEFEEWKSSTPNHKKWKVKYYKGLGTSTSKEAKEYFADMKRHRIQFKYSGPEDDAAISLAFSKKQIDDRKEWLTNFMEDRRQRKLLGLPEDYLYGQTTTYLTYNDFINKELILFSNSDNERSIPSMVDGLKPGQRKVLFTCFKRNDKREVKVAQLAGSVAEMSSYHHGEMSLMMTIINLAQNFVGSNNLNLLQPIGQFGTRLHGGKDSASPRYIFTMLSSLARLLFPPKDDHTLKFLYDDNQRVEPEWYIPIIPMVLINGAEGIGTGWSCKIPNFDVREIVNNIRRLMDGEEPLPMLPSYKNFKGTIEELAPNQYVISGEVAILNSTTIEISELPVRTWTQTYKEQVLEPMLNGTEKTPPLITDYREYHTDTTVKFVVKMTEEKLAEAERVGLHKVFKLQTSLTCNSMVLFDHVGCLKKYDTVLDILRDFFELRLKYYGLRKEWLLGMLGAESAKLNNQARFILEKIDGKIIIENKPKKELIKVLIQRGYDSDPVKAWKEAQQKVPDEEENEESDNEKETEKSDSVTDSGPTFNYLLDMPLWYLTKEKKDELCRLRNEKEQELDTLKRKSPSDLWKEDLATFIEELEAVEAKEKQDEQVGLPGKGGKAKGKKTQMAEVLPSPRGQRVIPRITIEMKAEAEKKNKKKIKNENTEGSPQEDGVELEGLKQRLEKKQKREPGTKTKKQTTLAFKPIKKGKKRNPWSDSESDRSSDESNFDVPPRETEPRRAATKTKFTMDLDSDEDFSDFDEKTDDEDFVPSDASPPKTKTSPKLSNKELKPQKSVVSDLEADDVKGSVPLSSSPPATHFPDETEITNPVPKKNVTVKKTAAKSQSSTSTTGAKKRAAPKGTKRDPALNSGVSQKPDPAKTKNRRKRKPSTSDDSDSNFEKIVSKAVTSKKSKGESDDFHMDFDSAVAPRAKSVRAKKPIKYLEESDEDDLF

## Oc1ccc(-c2ccc(-c3ccc(O)c(O)c3)cc2)cc1
[1]
  inhibition: Active
[2]
  Activity: 1.04%
[3]
  Activity: 16.24%
[4]
  Activity: inactive
[5]
  viability at 0.5 µM: 81.6%
[6]
  Activity: 47.81%
[7]
  Activity: 13.33%
[8]
  Activity: 8.64%
[9]
  Activity: 38.41%
[10]
  Activity: 14.35%
[11]
  Activity: Active
[12]
  Activity: Active
[13]
  Activity: Active
[14]
  inhibition: Active
[15]
  Activity: 12.58%
[16]
  viability at 2 µM: 71.8%
[17]
  Activity: inactive
[18]
  growth inhibition (GI): Active
[19]
  Activity: 1.03%
[20]
  Activity: tde
[21]
  inhibition: Active
[22]
  inhibition: Active
